Here are results for 29 compounds from ChEMBL document CHEMBL4308833, “A Thieno[2,3- d]pyrimidine Scaffold Is a Novel Negative Allosteric Modulator of the Dopamine D2 Receptor” (J Med Chem, 2018).

The target in experiment [1] is D(2) dopamine receptor (Homo sapiens) (UniProt P14416). As to the kind of experiment: Displacement of [3H]Raclopride from recombinant human D2L receptor expressed in Flp-In CHO cell membranes after 2 to 3 hrs by microbeta counting method. In short, it runs like this: (§1)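 hD2LR FlpIn CHO membrane homogenate (15 µg protein) was co-incubated with 0.5 nM [3H]raclopride and test compound at 10^-3 to 10^-7 M (half-log dilutions from DMSO stock, in duplicate). Incubation was 2-3 h at 25 °C in HEPES buffer, pH 7.4. Nonspecific binding was defined with 10 µM haloperidol. Filtration was followed by scintillation counting. KB and cooperativity α were obtained from an allosteric ternary complex model.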

Experiment [2] has the same target. As to the kind of experiment: Negative allosteric modulation of recombinant human D2L receptor expressed in Flp-In CHO cells assessed as inhibition of dopamine-induced reduction in forskolin stimulated cAMP accumulation by measuring co-operativity factor up to 100 uM preincubated for 30 mins followed by forskolin stimulation and measured after 30 mins by BRET assay. In kind it is functional, cell-based. (In general: cAMP levels reflect the balance of adenylyl cyclase and phosphodiesterase activity.)

The target is the same in experiment [3]. Kind of experiment: Displacement of [3H]Raclopride from recombinant human D2L receptor expressed in Flp-In CHO cell membranes assessed as co-operativity factor after 2 to 3 hrs by microbeta counting method. An outline of the steps:
as §1
On the technique in general: Displacement assays read how much labelled ligand stays bound in the presence of the test substance.

Experiment [4] has the same target. As to the kind of experiment: Negative allosteric modulation of recombinant human D2L receptor expressed in Flp-In CHO cells assessed as inhibition of dopamine-induced reduction in forskolin stimulated cAMP accumulation preincubated for 30 mins followed by forskolin stimulation and measured after 30 mins by BRET assay. The class given is functional, cell-based.

For experiment [5] the target is unchanged. Kind of experiment: Negative allosteric modulation of recombinant human D2L receptor expressed in Flp-In CHO cells assessed as inhibition of dopamine-induced reduction in forskolin stimulated cAMP accumulation by measuring co-operativity factor preincubated for 30 mins followed by forskolin stimulation and measured after 30 mins by BRET assay. The class given is functional, cell-based.

Experiment [6] has the same target. As to the kind of experiment: Negative allosteric modulation of recombinant human D2L receptor expressed in Flp-In CHO cells assessed as inhibition of dopamine-induced reduction in forskolin stimulated cAMP accumulation by measuring modulation of dopamine efficacy preincubated for 30 mins followed by forskolin stimulation and measured after 30 mins by BRET assay. In kind it is functional, cell-based.

The target of experiment [7] is D(3) dopamine receptor (Homo sapiens) (UniProt P35462). As to the kind of experiment: Displacement of [3H]Raclopride from recombinant D3 receptor (unknown origin) expressed in Flp-In CHO cell membranes after 2 to 3 hrs by microbeta counting method. An outline of the steps:
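In FlpIn CHO membranes expressing hD3R, compound was tested for displacement of [3H]raclopride in equilibrium binding. Competition curves were fitted with an allosteric ternary complex model to give KB and the net cooperativity factor with [3H]raclopride. Data are at least three independent experiments in duplicate.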

The species named for experiment [8] is Homo sapiens. Kind of experiment: Selectivity ratio of Kb for recombinant D3 receptor (unknown origin) expressed in Flp-In CHO cell membranes to Kb for recombinant human D2L receptor expressed in Flp-In CHO cell membranes. In kind it is cell-based.

Activity calls are given as the source filed them. No cut-off for these calls is given here.

Sequence of D(3) dopamine receptor (Homo sapiens) (P35462 whole entry): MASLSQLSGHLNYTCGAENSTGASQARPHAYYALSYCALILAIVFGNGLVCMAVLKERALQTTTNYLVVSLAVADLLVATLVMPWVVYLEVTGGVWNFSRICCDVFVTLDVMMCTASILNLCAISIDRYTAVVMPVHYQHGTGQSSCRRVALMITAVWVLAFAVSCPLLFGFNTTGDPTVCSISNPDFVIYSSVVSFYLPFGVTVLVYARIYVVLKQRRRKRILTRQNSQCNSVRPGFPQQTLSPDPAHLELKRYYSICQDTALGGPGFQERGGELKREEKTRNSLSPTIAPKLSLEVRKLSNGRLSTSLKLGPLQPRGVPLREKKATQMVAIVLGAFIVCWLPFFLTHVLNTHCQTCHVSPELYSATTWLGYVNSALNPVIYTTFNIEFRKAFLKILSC
Sequence of D(2) dopamine receptor (Homo sapiens) (P14416 whole entry): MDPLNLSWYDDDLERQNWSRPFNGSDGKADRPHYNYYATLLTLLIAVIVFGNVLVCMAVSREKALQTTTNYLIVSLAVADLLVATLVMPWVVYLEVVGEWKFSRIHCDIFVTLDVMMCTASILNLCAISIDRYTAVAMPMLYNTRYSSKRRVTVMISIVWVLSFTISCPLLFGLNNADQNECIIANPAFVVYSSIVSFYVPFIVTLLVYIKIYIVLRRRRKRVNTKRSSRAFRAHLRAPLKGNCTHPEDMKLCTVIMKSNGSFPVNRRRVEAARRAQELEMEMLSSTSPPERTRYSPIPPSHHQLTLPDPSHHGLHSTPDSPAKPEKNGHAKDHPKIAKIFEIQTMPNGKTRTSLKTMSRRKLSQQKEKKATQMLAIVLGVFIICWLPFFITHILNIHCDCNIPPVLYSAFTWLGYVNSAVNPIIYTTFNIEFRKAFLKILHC

What is called pKb is −log10 of the Kb, conventionally taken in molar units. Regarding `FC(F)(F)c1cccc(Oc2nc(CN3CCOCC3)nc3sc4c(c23)CCCC4)c1`, in experiment [1], the Kb worked out at 22 µM and the pKb was found to be 4.66. In addition, the inhibition entry in experiment [2] is “inactive”.

For the compound `FC(F)(F)c1cccc(Nc2nc(CN3CCOCC3)nc3scc(-c4ccccc4)c23)c1`, in experiment [1], the Kb amounted to 48.6 µM and the pKb stood at 4.31. Besides, in experiment [3], the Activity stood at 0.13 and the log(activity) is -0.88. In addition, the inhibition entry in experiment [2] is “inactive”.

As for `O=c1[nH]cnc2sc3c(c12)CCCC3`, the inhibition entry in experiment [2] is “inactive”.

For the compound `FC(F)(F)c1cccc(Nc2nc(CCCN3CCOCC3)nc3sc4c(c23)CCCC4)c1`, in experiment [1], the Kb came out at 13 µM and the pKb was determined as 4.89. In experiment [4], the Kb came out at 1.63 µM and the negative-log Kb (pKb) stood at 5.79. In experiment [5], the Activity is 0.21 and the log(activity) is -0.68. In experiment [6], the Activity is 0.4 and the log(activity) is -0.4.

As for `c1ccc(Nc2nc(CN3CCOCC3)nc3sc4c(c23)CCCC4)cc1`, in experiment [1], the Kb came to 99 µM and the pKb came to 4. In experiment [4], the Kb was found to be 7.46 µM and the pKb was 5.13. For the same compound, the log(activity) in experiment [5] came to 0. In experiment [6], the Activity came out at 0.11 and the log(activity) was -0.95.

Take `Oc1cccc(Nc2nc(CN3CCOCC3)nc3sc4c(c23)CCCC4)c1`: in experiment [1], the Kb came out at 35 µM and the negative logarithm of the Kb (pKb) worked out at 4.45. Further, in experiment [4], the Kb was found to be 2.81 µM and the pKb is 5.55. Besides, in experiment [5], the Activity was determined as 0.06 and the log(activity) was -1.22. Besides, in experiment [6], the log(activity) was -3.

On to `FC(F)(F)c1cccc(Nc2nc(CN3CCOCC3)nc3sc(C4CCCCC4)cc23)c1`, for which the Kb in experiment [1] is 45.8 µM; in experiment [4] it was 5.37 µM. Moreover, the pKb in experiment [1] was determined as 4.34; in experiment [4], 5.27. Also, the Activity in experiment [5] was determined as 0.13. Further, the log(activity) was -0.9 in experiment [5] and 0 in experiment [6].

On to `CNc1nc(CN2CCOCC2)nc2sc3c(c12)CCCC3`, for which, in experiment [1], the Kb was 53 µM and the pKb amounted to 4.28. For the same compound, the inhibition entry in experiment [2] was “inactive”.

On to `FC(F)(F)c1cccc(Nc2nc(CCN3CCOCC3)nc3sc4c(c23)CCCC4)c1`, for which, in experiment [1], the Kb amounted to 70 µM and the pKb stood at 4.16. Also, in experiment [4], the Kb worked out at 0.981 µM and the negative logarithm of the Kb (pKb) worked out at 6.01. Moreover, in experiment [5], the Activity turned out to be 0.23 and the log(activity) is -0.63. In experiment [6], the log(activity) is 0.

Regarding `CCN(CC)c1nc(CCCCN2CCOCC2)nc2sc3c(c12)CCCC3`, the Kb in experiment [1] worked out at 16 µM; in experiment [4], 1.77 µM; in experiment [7], 10 µM. In addition, the pKb in experiment [1] stood at 4.79; in experiment [4], 5.8; in experiment [7] it was 4.99. In addition, the log(activity) in experiment [6] is 1.07. In experiment [8], the Selectivity ratio came out at 1.6.

For `FC(F)(F)c1cccc(Nc2nc(CN3CCOCC3)nc3sccc23)c1`, in experiment [1], the pKb is 3.91. The inhibition entry in experiment [2] is “inactive”.

With `FC(F)(F)c1cccc(Nc2nc(CN3CCOCC3)nc3sc4c(c23)CCCCCC4)c1`, the pKb in experiment [1] stood at 3.98. The inhibition result in experiment [2] was “inactive”.

With `FC(F)(F)c1cccc(Nc2nc(CN3CCOCC3)nc3sc(Cc4ccccc4)cc23)c1`, in experiment [1], the Kb turned out to be 50 µM and the pKb came to 4.3. Besides, in experiment [2], the inhibition result was “inactive”.

For `FC(F)(F)c1cccc(Nc2nc(CN3CCOCC3)nc3sc(-c4ccccc4)cc23)c1`, in experiment [1], the Kb worked out at 45 µM and the pKb worked out at 4.35. The inhibition entry in experiment [2] is “inactive”.

Take `FC(F)(F)c1cccc(Nc2nc(CCCCN3CCOCC3)nc3sccc23)c1`: in experiment [1], the Kb was 19 µM and the pKb was 4.71. In experiment [4], the Kb was 1.4 µM and the pKb stood at 5.85. Moreover, in experiment [5], the Activity came out at 0.13 and the log(activity) is -0.88. In experiment [6], the Activity was 0.06 and the log(activity) is -1.21.

For `CCN(CC)c1nc(CN2CCOCC2)nc2sccc12`, the Kb in experiment [1] was determined as 1.3 µM; in experiment [4] it was 3.13 µM; in experiment [7] it was 11 µM. Also, the figures for the pKb in experiment [1], in experiment [4] and in experiment [7] were 5.89, 5.5 and 4.95, respectively. Moreover, the Activity came to 0.08 in experiment [5] and 0.24 in experiment [6]. In addition, the values for the log(activity) in experiment [5] and in experiment [6] were -1.1 and -0.62, respectively. The Selectivity ratio in experiment [8] came to 0.1.

`Cc1sc2nc(CN3CCOCC3)nc(Nc3cccc(C(F)(F)F)c3)c2c1C`: in experiment [1], the negative logarithm of the Kb (pKb) was determined as 3.59. Further, the inhibition result in experiment [2] is “inactive”.

As for `FC(F)(F)c1cccc(Nc2nc(CN3CCCCC3)nc3sc4c(c23)CCCC4)c1`, in experiment [1], the Kb was determined as 39 µM and the pKb amounted to 4.41. Besides, in experiment [4], the Kb turned out to be 6.98 µM and the pKb was 5.16. In addition, in experiment [5], the Activity was determined as 0.34 and the log(activity) was -0.46. Besides, in experiment [6], the Activity was 0.6 and the log(activity) was -0.22.

In the case of `FC(F)(F)c1cccc(Nc2nc(CN3CCOCC3)nc3scc(C4CCCCC4)c23)c1`, in experiment [1], the Kb stood at 38 µM and the pKb is 4.42. The inhibition entry in experiment [2] is “inactive”.

For the compound `CN(C)c1nc(CN2CCOCC2)nc2sc(Cc3ccccc3)cc12`, in experiment [1], the Kb came to 30 µM and the pKb is 4.51. Further, in experiment [4], the Kb stood at 4.9 µM and the pKb turned out to be 5.31. Also, in experiment [5], the Activity came out at 0.68 and the log(activity) was -0.17. Further, in experiment [6], the Activity was determined as 0.15 and the log(activity) was -0.84.

Consider `Fc1cccc(Nc2nc(CN3CCOCC3)nc3sc4c(c23)CCCC4)c1`, for which, in experiment [4], the Kb is 8.39 µM and the negative logarithm of the Kb (pKb) worked out at 5.08. In addition, in experiment [5], the log(activity) amounted to 0. For the same compound, in experiment [6], the Activity stood at 0.4 and the log(activity) was -0.4.

As to `CCN(CC)c1ncnc2sccc12`, the figures for the Kb in experiment [1] and in experiment [4] were 23 µM and 4.6 µM, respectively. Besides, the figures for the pKb in experiment [1] and in experiment [4] were 4.65 and 5.31, respectively. The results for the Activity in experiment [3] and in experiment [6] were 0.1 and 0.13, respectively. Further, the results for the log(activity) in experiment [3], in experiment [5] and in experiment [6] were -1.01, 0 and -0.89, respectively.

`CCN(CC)c1nc(CCCCN2CCOCC2)nc2sccc12`: the Kb was 3 µM in experiment [1], 1.3 µM in experiment [4] and 0.9 µM in experiment [7]. Also, the pKb in experiment [1] came to 5.51; in experiment [4], 5.89; in experiment [7], 6.06. The Activity in experiment [5] was determined as 0.05; in experiment [6] it was 0.15. The log(activity) is -1.34 in experiment [5] and -0.82 in experiment [6]. The Selectivity ratio in experiment [8] was found to be 3.5.

In the case of `FC(F)(F)c1cccc(Nc2nc(CN3CCOCC3)nc3sc4c(c23)CCCCC4)c1`, in experiment [1], the Kb came out at 37 µM and the negative-log Kb (pKb) is 4.43. In addition, the inhibition entry in experiment [2] is “inactive”.

Turning to `FC(F)(F)c1cccc(Nc2nc(CN3CCOCC3)nc3sc4c(c23)CCC4)c1`, in experiment [1], the Kb is 59 µM and the pKb was 4.23. In experiment [4], the Kb amounted to 11.4 µM and the pKb is 4.95. Moreover, in experiment [5], the Activity was 0.13 and the log(activity) was -0.9. Further, the log(activity) in experiment [6] came out at 0.

For `FC(F)(F)c1cccc(Nc2ncnc3sccc23)c1`, in experiment [1], the Kb was found to be 63 µM and the pKb is 4.2. In experiment [4], the Kb was determined as 0.8 µM and the pKb was 6.13. Besides, in experiment [5], the Activity stood at 0.37 and the log(activity) is -0.43. In addition, in experiment [6], the log(activity) was determined as 0.

Regarding `CCN(CC)c1nc(CC2CCOCC2)nc2sc3c(c12)CCCC3`, in experiment [1], the Kb worked out at 35 µM and the negative logarithm of the Kb (pKb) came out at 4.45. Further, the inhibition result in experiment [2] was “inactive”.

For the compound `CCN(CC)c1ncnc2sc3c(c12)CCCC3`, the Kb in experiment [1] stood at 17 µM; in experiment [4], 1.92 µM. The pKb in experiment [1] was determined as 4.76; in experiment [4], 5.72. In addition, the log(activity) was 0 in experiment [5] and -3 in experiment [6].

On to `COc1cccc(Nc2nc(CN3CCOCC3)nc3sc4c(c23)CCCC4)c1`, for which, in experiment [1], the Kb stood at 48 µM and the pKb amounted to 4.32. In addition, in experiment [4], the Kb was 8.02 µM and the negative logarithm of the Kb (pKb) was 5.1. Besides, in experiment [5], the Activity stood at 0.19 and the log(activity) is -0.73. For the same compound, in experiment [6], the Activity worked out at 0.29 and the log(activity) is -0.53.
